7 compounds from ChEMBL document CHEMBL1134857, “The synthesis and biological evaluation of a novel series of antimicrobials of the oxazolidinone class” (Bioorg Med Chem Lett, 2002) can be followed below.

As a reminder, the MIC is the smallest concentration in the dilution series that meets the test's criterion for growth inhibition. The term IC50 denotes the concentration at which inhibition is half-maximal. Low readings indicate greater potency, high ones weaker potency.

In brackets after ≈: the same amount, converted by molar mass.

One experiment concerns Staphylococcus aureus. The experiment is described as follows: Minimum inhibitory concentration measured against Staphylococcus aureus. Format: functional.
Another experiment relates to Enterococcus faecium. Put plainly: Minimum inhibitory concentration measured against Enterococcus faecium. Format: functional.
For the next experiment, the species on record is Rattus norvegicus. The experiment is described as follows: Inhibition of mitochondrial protein synthesis (MPS) in rat heart mitochondria. Format: functional. The method, boiled down: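 Rat heart mitochondria were incubated at 1 mg/mL protein (Bradford) in buffer with translation components (ADP, amino acids). Incorporation of S35 methionine was followed for 1 h at 30 °C, then quenched with cold 5% TCA/5 mM methionine. Triplicate aliquots were filtered, washed and counted. Compounds were tested at 6–7 concentrations, ≤1% organic. IC50 came from the linear portion of the percent-of-control curve, as the mean of ≥2 experiments.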

Experiment [1] concerns the target T1, Amine oxidase [flavin-containing] B (Rattus norvegicus, UniProt P19643).
T1 sequence (P19643 whole entry): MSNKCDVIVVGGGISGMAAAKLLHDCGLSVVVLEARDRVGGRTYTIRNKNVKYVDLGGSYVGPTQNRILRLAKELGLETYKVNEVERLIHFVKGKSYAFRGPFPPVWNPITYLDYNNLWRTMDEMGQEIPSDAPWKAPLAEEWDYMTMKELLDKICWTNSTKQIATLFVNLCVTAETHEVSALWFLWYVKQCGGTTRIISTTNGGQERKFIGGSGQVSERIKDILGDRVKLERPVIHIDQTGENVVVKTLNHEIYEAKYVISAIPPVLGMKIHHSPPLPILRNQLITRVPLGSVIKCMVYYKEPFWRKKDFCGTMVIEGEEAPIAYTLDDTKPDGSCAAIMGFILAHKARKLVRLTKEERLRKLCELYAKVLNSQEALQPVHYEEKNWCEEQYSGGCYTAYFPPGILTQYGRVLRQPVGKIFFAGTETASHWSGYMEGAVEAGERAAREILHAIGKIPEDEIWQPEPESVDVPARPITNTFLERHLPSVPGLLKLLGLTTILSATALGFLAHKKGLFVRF
Put plainly: Inhibition of Monoamine oxidase B in rat primary hepatocytes. It is filed as cell-based, Hepatocyte.

The subject of another experiment is Moraxella catarrhalis. Put plainly: Minimum inhibitory concentration measured against Moraxella catarrhalis. It is filed as functional.
Experiment [2] deals with Staphylococcus epidermidis. Put plainly: Minimum inhibitory concentration measured against Staphylococcus epidermidis. It is filed as functional.
For a further experiment, the system named is Streptococcus pneumoniae. Put plainly: Minimum inhibitory concentration measured against Streptococcus pneumoniae. Format: functional.
Experiment [3] has as its target T1, Amine oxidase [flavin-containing] B. The experiment is described as follows: Compound was evaluated for inhibition of Mono aminoxidase B in rat primary hepatocytes. Format: cell-based, Hepatocyte.

On to `COC(=O)c1cccc(/C(Br)=C/c2ccc(N3C[C@H](CNC(C)=O)OC3=O)cc2F)c1`, for which the minimum inhibitory concentration (MIC) is 8 µg/mL (≈ 16.3 µM) with Staphylococcus aureus; 4 µg/mL (≈ 8.14 µM) in the experiment with Enterococcus faecium; greater than 128 µg/mL in the experiment with Moraxella catarrhalis; 8 µg/mL (≈ 16.3 µM) in experiment [2]; 32 µg/mL (≈ 65.1 µM) in the experiment on Streptococcus pneumoniae. For the same compound, the IC50 in the experiment filed under Rattus norvegicus was 150 µM; in experiment [1] it was greater than 300 µM.
Take `CC(=O)NC[C@H]1CN(c2ccc(/C=C/c3cccnc3)c(F)c2)C(=O)O1`: the minimum inhibitory concentration (MIC) is 4 µg/mL (≈ 11.3 µM) against Staphylococcus aureus; 2 µg/mL (≈ 5.63 µM) in the experiment on Enterococcus faecium; 16 µg/mL (≈ 45 µM) against Moraxella catarrhalis; 2 µg/mL (≈ 5.63 µM) in experiment [2]; 16 µg/mL (≈ 45 µM) in the experiment on Streptococcus pneumoniae. The half-maximal inhibitory concentration (IC50) in the experiment filed under Rattus norvegicus stood at 7.8 µM; in experiment [1] it was 59 µM.
For `CC(=O)NC[C@H]1CN(c2ccc(/C=C(\F)c3nnn(C)n3)c(F)c2)C(=O)O1`, the minimal inhibitory concentration (MIC) in the experiment with Staphylococcus aureus amounted to 8 µg/mL (≈ 21.1 µM); in the experiment with Enterococcus faecium, 4 µg/mL (≈ 10.6 µM); in the experiment with Moraxella catarrhalis it was 32 µg/mL (≈ 84.6 µM); in experiment [2] it was 1 µg/mL (≈ 2.64 µM); in the experiment with Streptococcus pneumoniae, 2 µg/mL (≈ 5.29 µM). Also, the IC50 is 4.9 µM in the experiment listed under Rattus norvegicus and greater than 300 µM in experiment [1].
Turning to `CC(=O)NC[C@H]1CN(c2ccc(/C=C(\Br)c3ccccc3C#N)c(F)c2)C(=O)O1`, the minimal inhibitory concentration (MIC) turned out to be 16 µg/mL (≈ 34.9 µM) in the experiment on Staphylococcus aureus; 4 µg/mL (≈ 8.73 µM) against Enterococcus faecium; 128 µg/mL (≈ 279 µM) against Moraxella catarrhalis; 4 µg/mL (≈ 8.73 µM) in experiment [2]; 2 µg/mL (≈ 4.36 µM) with Streptococcus pneumoniae. Moreover, the concentration for half-maximal inhibition (IC50) is 36 µM in the experiment filed under Rattus norvegicus and greater than 150 µM in experiment [1].
Turning to `CC(=O)NC[C@H]1CN(c2ccc(/C=C(\Br)c3cccc(C#N)c3)c(F)c2)C(=O)O1`, the minimal inhibitory concentration (MIC) in the experiment on Staphylococcus aureus is 0.25 µg/mL (≈ 0.546 µM); with Enterococcus faecium it was 0.125 µg/mL (≈ 0.273 µM); against Moraxella catarrhalis, 1 µg/mL (≈ 2.18 µM); in experiment [2], 0.125 µg/mL (≈ 0.273 µM); against Streptococcus pneumoniae, 0.25 µg/mL (≈ 0.546 µM). Moreover, the half-inhibitory concentration (IC50) was 24 µM in the experiment filed under Rattus norvegicus and greater than 150 µM in experiment [1].
Regarding `CC(=O)NC[C@H]1CN(c2ccc(/C=C(\F)c3cncc(C#N)c3)c(F)c2)C(=O)O1`, the MIC against Staphylococcus aureus is 1 µg/mL (≈ 2.51 µM); in the experiment on Enterococcus faecium, 1 µg/mL (≈ 2.51 µM); in the experiment with Moraxella catarrhalis, 4 µg/mL (≈ 10 µM); in experiment [2], 0.5 µg/mL (≈ 1.26 µM); in the experiment with Streptococcus pneumoniae, no more than 0.125 µg/mL. The IC50 in the experiment filed under Rattus norvegicus was less than 0.1 µM; in experiment [1], greater than 300 µM.
As for `CC(=O)NC[C@H]1CN(c2ccc(N3CCOCC3)c(F)c2)C(=O)O1` [LINEZOLID], the values for the minimal inhibitory concentration (MIC) (against Enterococcus faecium; with Moraxella catarrhalis; in experiment [2]) were 2 µg/mL (≈ 5.93 µM), 4 µg/mL (≈ 11.9 µM) and 1 µg/mL (≈ 2.96 µM), respectively. For the same compound, the figures for the IC50 (in the experiment filed under Rattus norvegicus; in experiment [3]) were 12 µM and 17 µM, respectively.
